# Laboratory results published in ChEMBL document CHEMBL3870332, “Development of pharmacophore models for small molecules targeting RNA: Application to the RNA repeat expansion in myotonic dystrophy type 1” (Bioorg Med Chem Lett, 2016).
# Active and inactive are the calls of the source. The rule behind the calls is not given here.
# How the values were obtained:
# C2C12 [1] = assay: Binding affinity to r(CUG)800 RNA (unknown origin) expressed in mouse C2C12 cells assessed as increase in nucleocytoplasmic transport of mRNA at 12.5 to 50 uM measured after 20 to 24 hrs by luciferase reporter gene assay; type: cell-based
# Method in brief: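 Run in C2C12 cells expressing a luciferase-encoding mRNA carrying 800 CUG repeats in the 3′ UTR. Nucleocytoplasmic export is read as luciferase turnover of a pro-luminescent substrate. Compounds tested at 50, 25 and 12.5 µM.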
# [2] = Binding affinity to biotinylated-r(CUG)12 RNA (unknown origin) assessed as disruption of r(CUG)12/His6-tagged MBNL1 complex at 50 uM incubated for 15 mins by TR-FRET assay
# Method in brief: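 TR-FRET disruption of a preformed r(CUG)12–MBNL1 complex, method as described previously; each compound screened at a single 50 µM concentration.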
# [3] = Cytotoxicity against human HeLa cells expressing DM1 assessed as reduction in cell viability at 100 uM measured after 24 hrs by WST-1 assay; type: toxicity, cell-based
# HeLa [4] = assay: Binding affinity to r(CUG)960 RNA (unknown origin) expressed in human HeLa cells co-expressing cTNT mini-gene assessed as reduction in deregulated cTNT exon5 alternative splicing at 100 uM measured after 20 to 24 hrs by RT-PCR analysis; type: cell-based
# HeLa [5] = assay: Increase in DMPK transcript level in human HeLa cells co-expressing DM1/DMPK and cTNT mini-gene at 100 uM measured after 20 to 24 hrs by RT-qPCR method; type: functional, cell-based
# HeLa [6] = assay: Binding affinity to r(CUG)960 RNA (unknown origin) expressed in human HeLa cells co-expressing cTNT mini-gene assessed as reduction in deregulated cTNT exon5 alternative splicing at 10 uM measured after 20 to 24 hrs by RT-PCR analysis; type: cell-based
# C2C12 [7] = assay: Effect on luciferase expression in mouse C2C12 cells at 12.5 to 50 uM measured after 20 to 24 hrs by luminescence assay; type: functional, cell-based
# Method in brief: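 Counterscreen in the same C2C12 luciferase line without CUG repeats, used to flag compounds that enhance luciferase translation non-specifically. Compounds tested at 50, 25 and 12.5 µM.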
# [8] = Binding affinity to r(GC)20 RNA (unknown origin) measured after 5 mins by fluorescence analysis
# [9] = Binding affinity to AT hairpin DNA (unknown origin) measured after 30 mins by fluorescence analysis
# [10] = Binding affinity to r(CUG)2 RNA (unknown origin) measured after 5 mins by fluorescence analysis
# [11] = Binding affinity to tRNA (unknown origin) measured after 30 mins by fluorescence analysis
Activity [2],Kd [8],Kd [9],Kd [10],Kd [11],Compound,Activity (C2C12 [1]),Activity [3],Activity (HeLa [4]),Activity (HeLa [5]),Activity (HeLa [6]),Activity (C2C12 [7])
> 20%,,,,,O=C(Nc1ccc2[nH]c(-c3ccc(F)cc3)nc2c1)c1ccncc1,Active,Non-Toxic,Active,,,
> 20%,> 30 µM,> 50 µM,4.6 µM,> 50 µM,O=C(Nc1ccc(NC(=O)c2ccc(F)cc2)nc1)c1ccncc1,Active,Non-Toxic,Active,,Active,

# The remaining lines, values behind:
Compound,Activity [2],Kd [8],Kd [9],Kd [10],Kd [11],Activity (C2C12 [1]),Activity [3],Activity (HeLa [4]),Activity (HeLa [5]),Activity (HeLa [6]),Activity (C2C12 [7])
O=C(Nc1ccccn1)c1cccc(OCc2cscn2)c1,> 20%,,,,,Active,Non-Toxic,Active,Active,Active,
Nc1ccc(-c2nc3ccc(-c4nc5ccc(N)cc5[nH]4)cc3[nH]2)cc1,> 20%,,,,,,,,,,
O=C(Nc1ccc(-c2nc3ccccc3[nH]2)cc1)c1cccnc1,> 20%,,,,,Active,,,,,Active
Cc1c(C(=O)Nc2ccccn2)sc2nc(-c3ccccc3)cn12,> 20%,,,,,Active,,,,,Active
O=C(Nc1ccc2c(c1)C(=O)N(c1ccccc1)C2=O)c1ccco1,> 20%,,,,,Active,,,,,Active
